In brackets after ≈: the same amount, converted by molar mass.
Tests used:
Haemophilus influenzae [1] = test: Antimicrobial activity against amoxicillin-resistant Haemophilus influenzae by broth microdilution/CLSI method; format: functional
Enterococcus faecium = test: Antimicrobial activity against Enterococcus faecium by broth microdilution/CLSI method; format: functional
Haemophilus influenzae [2] = test: Antimicrobial activity against Haemophilus influenzae by broth microdilution/CLSI method; format: functional; details: Haemophilus influenzae; for MIC: read-out: MIC
Staphylococcus aureus [3] = test: Antimicrobial activity against Staphylococcus aureus by broth microdilution/CLSI method; format: functional
Enterococcus faecalis [4] = test: Antimicrobial activity against Enterococcus faecalis by broth microdilution/CLSI method; format: functional
[5] = Percentage unbound in human plasma; format: ADME, cell-free
[6] = Clearance in rat at 10 mg/kg, iv; format: ADME, organism-based; set-up: dose 10 mg/kg, route intravenous; details: in vivo
[7] = Ratio of MIC for methicillin, quinolone-resistant Staphylococcus aureus to fraction unbound in human plasma; format: ADME
[8] = Percentage unbound in mouse plasma; format: ADME, cell-free
Staphylococcus aureus [9] = test: Antimicrobial activity against methicillin, quinolone-resistant Staphylococcus aureus by broth microdilution/CLSI method; format: functional; details: Staphylococcus aureus; read-out: MIC
Staphylococcus aureus [10] = test: Antimicrobial activity against methicillin-sensitive Staphylococcus aureus by broth microdilution/CLSI method; format: functional; details: Staphylococcus aureus; read-out: MIC
Moraxella catarrhalis = test: Antimicrobial activity against Moraxella catarrhalis by broth microdilution/CLSI method; format: functional; details: Moraxella catarrhalis; read-out: MIC
[11] = Clearance in dog at 10 mg/kg, iv; format: ADME, organism-based, Canis lupus familiaris; set-up: dose 10 mg/kg, route intravenous; details: plasma
DNA gyrase subunit B = DNA gyrase subunit B (Staphylococcus aureus, UniProt P0A0K8); test: Inhibition of ATPase activity of Staphylococcus aureus GyrB
Summary of the method: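 IC50 was determined against S. aureus GyrB in the routine screening assay. The enzyme concentration limits resolution below 10 nM.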

[12] = Solubility of the compound; format: physicochemical
Streptococcus pyogenes = test: Antimicrobial activity against Streptococcus pyogenes by broth microdilution/CLSI method; format: functional
Escherichia coli [13] = test: Antimicrobial activity against wild-type Escherichia coli Eco523 by broth microdilution/CLSI method; format: functional; details: Escherichia coli, Eco523; read-out: MIC
[14] = Bioavailability in dog at 10 mg/kg, iv; format: ADME, organism-based, Canis lupus familiaris; details: plasma
[15] = Dissociation constant, pKa of the compound; format: physicochemical
[16] = Percentage unbound in rat plasma; format: ADME, cell-free
Escherichia coli [17] = test: Antimicrobial activity against Escherichia coli tolC- by broth microdilution/CLSI method; format: functional; details: Escherichia coli; read-out: MIC
[18] = Percentage unbound in dog plasma; format: ADME, cell-free, Canis lupus familiaris
[19] = Octanol-phosphate buffer distribution coefficient, log D of the compound at pH 7.4 by shake flask method; format: physicochemical
Streptococcus pneumoniae = test: Antibacterial activity against Streptococcus pneumoniae by broth microdilution/CLSI method; format: functional; details: Streptococcus pneumoniae; read-out: MIC
[20] = AUC in methicillin-sensitive Staphylococcus aureus ARC516 infected in neutropenic CD1 mouse thigh model at 30 mg/kg, ip q24; format: ADME, organism-based; set-up: dose 30 mg/kg, route intraperitoneal; details: in vivo
[21] = Bioavailability in CD1 mouse at 10 mg/kg, […]; format: ADME, organism-based; details: in vivo
[22] = biological target: T1, ATP-binding cassette sub-family C member 2 (Rattus norvegicus, UniProt Q63120); test: Stimulation of ATPase activity of rat Mrp2 assessed as inorganic phosphate
[23] = Clearance in CD1 mouse at 10 mg/kg, iv; format: ADME, organism-based; set-up: dose 10 mg/kg, route intravenous; details: in vivo
[24] = biological target: T2, ATP-binding cassette sub-family C member 2 (Homo sapiens, UniProt Q92887); test: Stimulation of ATPase activity of human MRP2 assessed as inorganic phosphate
[25] = biological target: T1, ATP-binding cassette sub-family C member 2; test: Inhibition of ATPase activity of rat Mrp2 assessed as inorganic phosphate
[26] = Bioavailability in Wistar rat at 10 mg/kg, […]; format: ADME, organism-based; details: in vivo
Staphylococcus aureus [27] = test: Antibacterial activity against methicillin-sensitive Staphylococcus aureus ARC516 infected in neutropenic CD1 mouse thigh model assessed as decrease in bacterial viable counts at 30 mg/kg, ip q24; format: functional; details: route intraperitoneal
Mus musculus = test: fAUC in methicillin-sensitive Staphylococcus aureus ARC516 infected in neutropenic CD1 mouse thigh model at 30 mg/kg, ip q24; format: ADME, organism-based; set-up: dose 30 mg/kg, route intraperitoneal; details: in vivo
[28] = biological target: T2, ATP-binding cassette sub-family C member 2; test: Inhibition of ATPase activity of human MRP2 assessed as inorganic phosphate
Staphylococcus aureus [29] = test: Antibacterial activity against methicillin-sensitive Staphylococcus aureus ARC516 infected in ip dosed neutropenic CD1 mouse thigh model assessed as decrease in bacterial viable counts treated for q24; format: functional; details: ARC516, Thigh muscle
Staphylococcus aureus [30] = test: Antimicrobial activity against methicillin-resistant Staphylococcus aureus by broth microdilution/CLSI method; format: functional
Enterococcus faecalis [31] = test: Antimicrobial activity against vancomycin-resistant Enterococcus faecalis by broth microdilution/CLSI method; format: functional
Staphylococcus aureus [32] = test: Antimicrobial activity against Staphylococcus aureus ARC516 by broth microdilution/CLSI method; format: functional
Staphylococcus aureus [33] = test: Antimicrobial activity against 2 times drug resistance selected Staphylococcus aureus ARC516-2F by broth microdilution/CLSI method; format: functional
Staphylococcus aureus [34] = test: Antimicrobial activity against 2 times drug resistance selected Staphylococcus aureus ARC516-1F by broth microdilution/CLSI method; format: functional

T1 sequence (Q63120 whole entry): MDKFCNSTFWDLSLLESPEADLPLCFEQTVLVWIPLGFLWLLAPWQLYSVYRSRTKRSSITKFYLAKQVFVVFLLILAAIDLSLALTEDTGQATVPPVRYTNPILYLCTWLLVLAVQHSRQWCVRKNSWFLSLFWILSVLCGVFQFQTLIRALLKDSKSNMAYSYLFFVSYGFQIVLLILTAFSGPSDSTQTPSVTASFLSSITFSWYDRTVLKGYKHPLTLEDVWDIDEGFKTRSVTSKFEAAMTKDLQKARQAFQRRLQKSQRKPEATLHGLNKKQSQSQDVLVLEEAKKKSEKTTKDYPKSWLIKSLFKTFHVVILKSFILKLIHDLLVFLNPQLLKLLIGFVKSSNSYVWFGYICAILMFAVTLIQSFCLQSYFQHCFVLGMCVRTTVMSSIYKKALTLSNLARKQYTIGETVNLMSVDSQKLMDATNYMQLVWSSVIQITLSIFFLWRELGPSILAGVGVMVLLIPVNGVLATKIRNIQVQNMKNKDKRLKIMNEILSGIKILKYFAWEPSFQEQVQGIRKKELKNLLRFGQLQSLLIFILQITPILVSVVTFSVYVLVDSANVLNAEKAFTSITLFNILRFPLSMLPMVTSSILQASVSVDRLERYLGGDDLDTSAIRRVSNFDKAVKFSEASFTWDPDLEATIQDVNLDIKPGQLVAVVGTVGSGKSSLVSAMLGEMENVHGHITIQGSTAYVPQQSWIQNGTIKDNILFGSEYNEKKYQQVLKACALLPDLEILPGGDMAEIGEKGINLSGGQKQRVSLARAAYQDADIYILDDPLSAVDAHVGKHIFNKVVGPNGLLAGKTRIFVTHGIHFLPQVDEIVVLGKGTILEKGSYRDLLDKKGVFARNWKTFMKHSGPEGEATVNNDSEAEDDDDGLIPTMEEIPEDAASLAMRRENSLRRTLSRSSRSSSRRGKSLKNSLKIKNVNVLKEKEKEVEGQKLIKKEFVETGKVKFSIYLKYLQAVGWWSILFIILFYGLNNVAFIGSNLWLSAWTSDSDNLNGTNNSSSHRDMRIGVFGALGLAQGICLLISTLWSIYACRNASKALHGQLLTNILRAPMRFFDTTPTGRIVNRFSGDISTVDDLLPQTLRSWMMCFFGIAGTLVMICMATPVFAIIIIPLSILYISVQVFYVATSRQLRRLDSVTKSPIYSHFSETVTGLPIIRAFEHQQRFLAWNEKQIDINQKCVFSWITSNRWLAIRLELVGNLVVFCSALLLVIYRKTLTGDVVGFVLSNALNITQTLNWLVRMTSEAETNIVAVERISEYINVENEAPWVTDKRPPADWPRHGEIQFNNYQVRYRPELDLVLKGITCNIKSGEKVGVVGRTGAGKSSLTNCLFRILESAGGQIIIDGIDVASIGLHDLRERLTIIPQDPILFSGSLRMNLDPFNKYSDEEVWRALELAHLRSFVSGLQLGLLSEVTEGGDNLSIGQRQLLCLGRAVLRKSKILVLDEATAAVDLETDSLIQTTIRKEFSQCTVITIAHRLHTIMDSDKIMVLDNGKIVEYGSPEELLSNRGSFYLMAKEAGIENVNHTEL
T2 sequence (Q92887 whole entry): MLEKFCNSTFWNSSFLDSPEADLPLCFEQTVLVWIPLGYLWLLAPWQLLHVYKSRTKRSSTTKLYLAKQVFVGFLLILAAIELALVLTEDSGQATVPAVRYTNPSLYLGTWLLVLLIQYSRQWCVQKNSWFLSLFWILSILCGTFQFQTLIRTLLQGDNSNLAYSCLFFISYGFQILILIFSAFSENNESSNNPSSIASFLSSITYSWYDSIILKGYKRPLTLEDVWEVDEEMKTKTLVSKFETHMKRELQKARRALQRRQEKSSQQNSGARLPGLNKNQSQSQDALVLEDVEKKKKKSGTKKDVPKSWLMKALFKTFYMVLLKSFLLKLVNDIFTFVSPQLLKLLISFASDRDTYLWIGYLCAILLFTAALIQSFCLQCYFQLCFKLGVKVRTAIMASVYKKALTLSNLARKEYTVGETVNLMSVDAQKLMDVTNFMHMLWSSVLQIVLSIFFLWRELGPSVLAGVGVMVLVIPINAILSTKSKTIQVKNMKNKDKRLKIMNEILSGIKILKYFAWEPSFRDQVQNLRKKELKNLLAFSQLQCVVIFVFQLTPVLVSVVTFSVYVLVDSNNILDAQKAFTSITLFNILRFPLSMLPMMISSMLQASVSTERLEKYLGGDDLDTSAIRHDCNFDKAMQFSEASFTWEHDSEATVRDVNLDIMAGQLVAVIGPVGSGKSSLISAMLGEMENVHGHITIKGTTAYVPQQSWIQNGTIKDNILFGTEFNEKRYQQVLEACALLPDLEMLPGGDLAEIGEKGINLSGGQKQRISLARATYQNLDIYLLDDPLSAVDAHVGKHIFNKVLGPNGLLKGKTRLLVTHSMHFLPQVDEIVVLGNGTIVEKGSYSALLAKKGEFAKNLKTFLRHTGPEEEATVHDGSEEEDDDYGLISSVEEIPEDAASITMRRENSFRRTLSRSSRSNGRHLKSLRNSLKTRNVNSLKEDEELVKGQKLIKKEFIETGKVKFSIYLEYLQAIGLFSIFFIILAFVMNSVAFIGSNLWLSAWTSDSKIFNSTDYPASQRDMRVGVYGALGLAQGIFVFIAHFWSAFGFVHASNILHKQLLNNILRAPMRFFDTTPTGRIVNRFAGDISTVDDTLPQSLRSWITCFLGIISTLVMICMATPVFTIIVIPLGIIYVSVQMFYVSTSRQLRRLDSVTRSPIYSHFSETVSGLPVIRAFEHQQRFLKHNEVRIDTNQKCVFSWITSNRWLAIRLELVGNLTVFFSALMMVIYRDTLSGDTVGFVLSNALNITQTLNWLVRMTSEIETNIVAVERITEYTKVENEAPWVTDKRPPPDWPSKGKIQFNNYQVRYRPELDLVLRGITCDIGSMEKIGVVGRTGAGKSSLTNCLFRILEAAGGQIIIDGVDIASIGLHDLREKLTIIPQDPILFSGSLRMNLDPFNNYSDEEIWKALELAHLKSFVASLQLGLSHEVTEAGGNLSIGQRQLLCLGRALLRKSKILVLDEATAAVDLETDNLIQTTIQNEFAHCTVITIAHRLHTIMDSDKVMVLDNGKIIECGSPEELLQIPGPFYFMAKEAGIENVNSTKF
DNA gyrase subunit B, sequence (P0A0K8 whole entry): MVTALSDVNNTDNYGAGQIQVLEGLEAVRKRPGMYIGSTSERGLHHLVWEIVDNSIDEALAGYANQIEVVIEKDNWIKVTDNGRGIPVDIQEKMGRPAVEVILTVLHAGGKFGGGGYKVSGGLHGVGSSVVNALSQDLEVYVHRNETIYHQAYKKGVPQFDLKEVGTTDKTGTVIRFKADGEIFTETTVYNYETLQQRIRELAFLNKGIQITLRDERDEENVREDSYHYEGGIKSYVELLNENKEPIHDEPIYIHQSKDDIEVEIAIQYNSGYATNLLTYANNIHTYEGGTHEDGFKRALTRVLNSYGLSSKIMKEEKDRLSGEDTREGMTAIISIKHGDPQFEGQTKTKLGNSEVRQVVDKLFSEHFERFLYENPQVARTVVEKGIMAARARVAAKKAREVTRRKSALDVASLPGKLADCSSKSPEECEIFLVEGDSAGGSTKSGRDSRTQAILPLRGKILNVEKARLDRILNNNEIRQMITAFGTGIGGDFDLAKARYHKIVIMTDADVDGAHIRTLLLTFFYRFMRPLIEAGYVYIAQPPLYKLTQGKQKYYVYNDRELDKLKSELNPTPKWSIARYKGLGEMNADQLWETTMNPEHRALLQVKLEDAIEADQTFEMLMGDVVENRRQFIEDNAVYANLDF

Compound | MIC90 (Haemophilus influenzae [1]) [µg/mL] | MIC90 (Enterococcus faecium) [µg/mL] | MIC90 (Haemophilus influenzae [2]) [µg/mL] | MIC90 (Staphylococcus aureus [3]) [µg/mL] | MIC90 (Enterococcus faecalis [4]) [µg/mL] | fraction unbound [5] | clearance [6] [mL/min/kg] | Ratio [7] | fraction unbound [8] | MIC (Staphylococcus aureus [9]) [µg/mL] | MIC (Staphylococcus aureus [10]) [µg/mL] | MIC (Moraxella catarrhalis) [µg/mL] | clearance [11] [mL/min/kg] | IC50 (DNA gyrase subunit B) [µM] | solubility [12] [µM] | MIC (Streptococcus pyogenes) [µg/mL] | MIC (Escherichia coli [13]) [µg/mL] | bioavailability [14] [%] | pKa [15] | fraction unbound [16] | further results
CC[C@H]1OC(=O)[C@H](C)[C@@H](O[C@H]2C[C@@](C)(OC)[C@@H](O)[C@H](C)O2)[C@H](C)[C@@H](O[C@@H]2O[C@H](C)C[C@H](N(C)C)[C@H]2O)[C@](C)(O)C[C@@H](C)CN(C)[C@H](C)[C@@H](O)[C@]1(C)O [AZITHROMYCIN] | 2 (≈ 2.67 µM) | > 128 | 2 (≈ 2.67 µM) | > 128 | > 128 | – | – | – | – | – | – | – | – | – | – | – | – | – | – | – | –
CO[C@H]1CN(c2nc(-c3cnccn3)c(C(=O)O)s2)CC[C@H]1NC(=O)c1[nH]c(C)c(Cl)c1Cl | – | – | – | – | – | 0.039 | 2.7 | 0.46 | 0.074 | 0.018 (≈ 0.0352 µM) | 0.031 (≈ 0.0606 µM) | 0.008 (≈ 0.0156 µM) | 0.73 | < 0.01 | 540 (≈ 276 µg/mL) | 0.01 (≈ 0.0196 µM) | > 8 | 18 | 5.4 | 0.0715 | MIC (Haemophilus influenzae [2]): 0.13 µg/mL (≈ 0.254 µM); MIC (Escherichia coli [17]): 0.5 µg/mL (≈ 0.978 µM); fraction unbound [18]: 0.13; logD [19]: 1.2; MIC (Streptococcus pneumoniae): 0.007 µg/mL (≈ 0.0137 µM)
CO[C@H]1CN(c2nc(-c3ncnn3C)c(C(=O)O)s2)CC[C@H]1NC(=O)c1[nH]c(C)c(Cl)c1Cl | – | – | – | – | – | 0.032 | 17 | 1.25 | 0.097 | 0.04 (≈ 0.0778 µM) | 0.063 (≈ 0.122 µM) | 0.026 (≈ 0.0505 µM) | 1.6 | < 0.01 | 630 (≈ 324 µg/mL) | 0.016 (≈ 0.0311 µM) | 32 (≈ 62.2 µM) | 70 | 4.5 | 0.088 | AUC [20]: 204 µg·h/mL; bioavailability [21]: 74%; EC50 [22]: 110 µM; clearance [23]: 7.4 mL/min/kg; EC50 [24]: 140 µM; IC50 [25]: > 200 µM; bioavailability [26]: 65%; MIC (Haemophilus influenzae [2]): 0.12 µg/mL (≈ 0.233 µM); deltalog10CFU (Staphylococcus aureus [27]): 1.54; fAUC (Mus musculus): 19.8 µg·h/mL; MIC (Escherichia coli [17]): 0.46 µg/mL (≈ 0.894 µM); IC50 [28]: > 200 µM; MIC (Staphylococcus aureus [29]): 0.03 µg/mL (≈ 0.0583 µM); fraction unbound [18]: 0.2; logD [19]: 0.15; MIC (Streptococcus pneumoniae): 0.007 µg/mL (≈ 0.0136 µM)
C[C@H]1COc2c(N3CCN(C)CC3)c(F)cc3c(=O)c(C(=O)O)cn1c23.C[C@H]1COc2c(N3CCN(C)CC3)c(F)cc3c(=O)c(C(=O)O)cn1c23.O [LEVOFLOXACIN] | 0.015 | > 128 | 0.015 | 32 | 32 | – | – | – | – | – | – | – | – | – | – | – | – | – | – | – | MIC90 (Staphylococcus aureus [30]): 64 µg/mL; MIC90 (Enterococcus faecalis [31]): 64 µg/mL
CC(=O)NC[C@H]1CN(c2ccc(N3CCOCC3)c(F)c2)C(=O)O1 [LINEZOLID] | – | – | – | – | – | – | – | – | – | – | – | – | – | – | – | – | – | – | – | – | MIC (Staphylococcus aureus [32]): 1 µg/mL (≈ 2.96 µM); MIC (Staphylococcus aureus [33]): 0.5 µg/mL (≈ 1.48 µM); MIC (Staphylococcus aureus [34]): 1 µg/mL (≈ 2.96 µM)

— ChEMBL document CHEMBL3352173, “Optimization of pyrrolamide topoisomerase II inhibitors toward identification of an antibacterial clinical candidate (AZD5099)” (J Med Chem, 2014)
